Laboratory results reported in ChEMBL document CHEMBL1122794, “[(Arylcarbonyl)oxy]propanolamines. 1. Novel beta-blockers with ultrashort duration of action” (J Med Chem, 1984).

Legend:
Adrenergic receptor beta [1] = biological target: T1, Adrenergic receptor beta (Homo sapiens, UniProt P08588+P07550+P13945); assay: In Vitro inhibition of the beta adrenergic receptor in guinea pig atria; assay type: tissue-based, Cavia porcellus; details: target entry is the homologue from another species
Adrenergic receptor beta [2] = biological target: T1, Adrenergic receptor beta; assay: In vitro blocking of beta adrenergic receptor in guinea pig trachea; assay type: tissue-based, Cavia porcellus; details: target entry is the homologue from another species
[3] = Selectivity determined by expression 10[pA2(atria) - pA2 (trachea)] in guinea pig; assay type: functional, Cavia porcellus
Canis familiaris [4] = species on record: Canis familiaris; assay: Time taken for 80% recovery at a dose of 50 microg (3-h infusion period); assay type: functional, organism-based; details: Canis lupus familiaris
[5] = T1/2 in canine blood; assay type: ADME, […], Canis lupus familiaris; details: dog
How it was run: (§1)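 1 mL of solution containing 50 µg of compound was added to 1 mL of dog or human whole blood, or to 1 mL of 33% (w/v) canine liver homogenate. They were assayed by HPLC on a phenyl column with 60% acetonitrile/40% 0.05 M sodium phosphate (pH 6.6) and UV detection. Half-life was read graphically from concentration versus time.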

[6] = t1/2 in canine liver; assay type: ADME, Canis lupus familiaris; details: dog
[7] = Time in which 1/2 of the initial amount disappeared in human blood.; assay type: ADME, organism-based; how it was run: as §1
[8] = Stability at pH 7.4 and 37 degree Celsius (after 18 h); assay type: physicochemical; details: buffer
How it was run: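 Chemical stability was tested in pH 7.4 buffer at 37 °C. The percentage of parent compound remaining after 18 h of incubation was recorded.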

Canis familiaris [9] = species on record: Canis familiaris; assay: Time taken for 80% recovery at a dose of 7 microg (3-h infusion period); assay type: functional, organism-based; details: Canis lupus familiaris
How it was run: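 After the infusion ended, the time to 80% recovery of the blockade was recorded as duration of action. The listed dose is the average amount infused per minute over the 3-h period, in µg/(kg min).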

Canis familiaris [10] = species on record: Canis familiaris; assay: Percent inhibition of isoproterenol induced tachycardia at a dose of 7 microg (3-h infusion period); assay type: functional, Canis lupus familiaris
Canis familiaris [11] = species on record: Canis familiaris; assay: Time taken for 80% recovery at a dose of 121 microg (3-h infusion period) / 88 kg min (40-min infusion model); assay type: functional, organism-based; details: Canis lupus familiaris
Canis familiaris [12] = species on record: Canis familiaris; assay: Time taken for 80% recovery at a dose of 28 microg (3-h infusion period); assay type: functional, organism-based; details: Canis lupus familiaris
[13] = biological target: Beta-2 adrenergic receptor (Cavia porcellus) (UniProt Q8K4Z4); assay: In Vitro evaluation for […] selectivity in guinea pig
Sequence of Beta-2 adrenergic receptor (Cavia porcellus) (Q8K4Z4 whole entry, looked up): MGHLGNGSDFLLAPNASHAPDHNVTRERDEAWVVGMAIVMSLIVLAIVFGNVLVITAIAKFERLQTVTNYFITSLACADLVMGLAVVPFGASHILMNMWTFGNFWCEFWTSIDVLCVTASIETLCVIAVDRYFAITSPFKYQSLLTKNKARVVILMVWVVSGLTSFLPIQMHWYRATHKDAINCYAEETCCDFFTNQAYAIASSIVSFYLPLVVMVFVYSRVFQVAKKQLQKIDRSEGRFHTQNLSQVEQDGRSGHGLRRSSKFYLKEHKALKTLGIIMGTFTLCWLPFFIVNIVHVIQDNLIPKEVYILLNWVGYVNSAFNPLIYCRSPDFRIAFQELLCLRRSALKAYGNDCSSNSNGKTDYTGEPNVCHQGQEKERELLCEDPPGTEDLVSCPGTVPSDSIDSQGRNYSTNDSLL
How it was run: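 Selectivity index calculated as 10^[pA2(atria) − pA2(trachea)] from pA2 values measured in isolated guinea pig atria and trachea. A minus sign denotes β2 selectivity.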

Canis familiaris [14] = species on record: Canis familiaris; assay: Time taken for 80% recovery at a dose of 123 microg (3-h infusion period); assay type: functional, organism-based; details: Canis lupus familiaris

Compound	pA2 (Adrenergic receptor beta [1])	pA2 (Adrenergic receptor beta [2])	Selectivity [3]	half-life [6]	other results
CCCOc1cccc(C(=O)OCC(O)CNC(C)C)c1 (stereo not given)	6.6	–	–	–	–
COc1ccc(CCNCC(O)COC(=O)c2ccc(C)cc2)cc1OC (stereo not given)	6.6	6	4	–	–
CC(C)(C)NCC(O)COC(=O)c1cccc(N)c1 (stereo not given)	6.7	7.2	-3.5	–	–
CC(C)(C)NCC(O)COC(=O)C1CCCC1 (stereo not given)	5.3	–	–	–	–
Cc1ccccc1C(=O)OCC(O)CNC(C)C (stereo not given)	6.5	7.1	-4	147 min	Recovery time (Canis familiaris [4]): > 60 min; half-life [5]: > 180 min; half-life [7]: > 180 min; remaining at 18 h [8]: 100%
CC(C)NCC(O)COC(=O)c1ccc(F)cc1 (stereo not given)	6.6	7.3	-5	3 min	half-life [5]: 4 min; half-life [7]: 3.5 min
CC(C)(C)NCC(O)COC(=O)c1cccc([N+](=O)[O-])c1 (stereo not given)	6.8	–	–	> 180 min	half-life [5]: 74 min
CC(=O)NCC(C)NCC(O)COC(=O)c1ccccc1F (stereo not given)	< 6.3	–	–	–	–
CC(C)(C)NCC(O)COC(=O)c1cccc2ccccc12 (stereo not given)	6.8	7.4	-4	> 180 min	half-life [5]: > 180 min
CC(=O)Nc1ccc(C(=O)OCC(O)CNC(C)C)cc1 (stereo not given)	5.8	5.2	4	–	–
Cc1ccccc1C(=O)OCC(O)CNC(C)(C)C (stereo not given)	7.3	7.9	-4	> 180 min	half-life [5]: > 180 min; half-life [7]: > 180 min; remaining at 18 h [8]: 100%
CC(C)NCC(O)COC(=O)c1cccc(N)c1 (stereo not given)	6.4	6.8	-2.5	> 180 min	Recovery time (Canis familiaris [9]): > 60 min; half-life [5]: > 180 min; Inhibition (Canis familiaris [10]): 80%
CCC(C)(C)NCC(O)COC(=O)c1ccccc1F (stereo not given)	6.7	7.7	-5	12 min	half-life [5]: 6 min
COc1ccc(CCNCC(O)COC(=O)c2ccccc2)cc1OC (stereo not given)	7	6.3	5	–	Recovery time (Canis familiaris [11]): 29 min
C#CC(C)(C)NCC(O)COC(=O)c1ccccc1F (stereo not given)	6.6	6.7	1	7 min	half-life [5]: 12 min
CC(C)NCC(O)COc1ccccc1 (stereo not given)	8	7.4	4	–	–

Compound	pA2 (Adrenergic receptor beta [1])	pA2 (Adrenergic receptor beta [2])	Selectivity [3]	half-life [6]	other results
COc1ccc(CCNCC(O)COC(=O)c2ccc(CO)cc2)cc1OC (stereo not given)	< 5.5	–	–	–	–
COc1ccc(CCNCC(O)COC(=O)c2ccccc2Cl)cc1OC (stereo not given)	7.8	7.5	2	–	remaining at 18 h [8]: 59%
CC(C)(C)NCC(O)COC(=O)c1ccncc1 (stereo not given)	5.3	–	–	–	–
CC(C)NCC(O)COC(=O)c1ccc(OCc2ccccc2)cc1 (stereo not given)	< 6	–	–	–	–
C=CCOc1ccccc1C(=O)OCC(O)CNC(C)C (stereo not given)	6.4	6.2	-2	–	–
CCCOc1ccc(C(=O)OCC(O)CNC(C)(C)C)cc1 (stereo not given)	5.4	–	–	–	–
CC(C)C(=O)NCCNCC(O)COC(=O)c1ccccc1F (stereo not given)	6.1	–	–	–	–
CC(C)(C)NCC(O)COC(=O)c1ccc(N)cc1 (stereo not given)	7	7	1	–	–
COc1ccc(CCNCC(O)COC(=O)c2ccc(N)cc2)cc1OC (stereo not given)	6.5	5.7	6	–	–
CC(C)NCC(O)COC(=O)c1cccc2ccccc12 (stereo not given)	6.6	7	-2.5	–	–
CC(C)(C)NCC(O)COC(=O)c1ccc2c(c1)OCO2 (stereo not given)	6.9	–	–	–	Recovery time (Canis familiaris [12]): > 60 min
COc1ccc(CCNCC(O)C(=O)Oc2ccccc2)cc1OC (stereo not given)	5.9	5.9	–	–	Selectivity [13]: 1
CC(C)NCC(O)COC(=O)c1ccc2c(c1)OCO2 (stereo not given)	6.9	–	–	29 min	Recovery time (Canis familiaris [14]): 50 min
CC(C)NCC(O)COC(=O)c1cccc(F)c1 (stereo not given)	–	–	–	11 min	half-life [5]: 52 min; half-life [7]: 8 min
CC(C)NCC(O)COC(=O)c1cccc([N+](=O)[O-])c1 (stereo not given)	6.8	7.2	-2.5	–	–
